Only some compounds are listed: those with a hit (about 12% of all), similar ones and a draw of the others.
Diaph act CS = activates diaphorase or chemically reduces, flagging diaphorase assay artifacts; 190,000 tested, 0.005% active; activation factor at 20 µM; Diaphorase/resazurin coupled assay, resorufin fluorescence, 16 min; stronger effect = higher value; 1 = vehicle wells, 0 = NADH-free wells; AID 1229;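 active = diaphorase activity raised at least twofold by the compound at 20 µM; inactive = activation factor below 2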
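Assay system: bacterial diaphorase enzyme (C. kluyveri) / Input: enzyme 0.07 U/mL final / Medium: 50 mM HEPES pH 7.4 with 4.542 mM MgCl2, 0.005% Tween 20 / Doses: single compound dose of 20 µM, 1% DMSO final / Incubation: 16 min enzyme reaction, ambient temperature / Signal: fluorescence, excitation 544 nm and emission 590 nm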
ROMK primary = modulates human ROMK potassium channel activity; P48048; Tet-inducible ROMK, thallium flux fluorescence; actives lie on both sides; B-score at 10 µM; 130,000 tested, 2% active;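 active = signal ratio slope over the read window, or its plate-corrected B-score, at least 3 SD from the plate mean, either direction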;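 also: B-score of the F/F0 ratio slope over 7 to 12 s after thallium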
Target sequence (P48048 whole entry, looked up): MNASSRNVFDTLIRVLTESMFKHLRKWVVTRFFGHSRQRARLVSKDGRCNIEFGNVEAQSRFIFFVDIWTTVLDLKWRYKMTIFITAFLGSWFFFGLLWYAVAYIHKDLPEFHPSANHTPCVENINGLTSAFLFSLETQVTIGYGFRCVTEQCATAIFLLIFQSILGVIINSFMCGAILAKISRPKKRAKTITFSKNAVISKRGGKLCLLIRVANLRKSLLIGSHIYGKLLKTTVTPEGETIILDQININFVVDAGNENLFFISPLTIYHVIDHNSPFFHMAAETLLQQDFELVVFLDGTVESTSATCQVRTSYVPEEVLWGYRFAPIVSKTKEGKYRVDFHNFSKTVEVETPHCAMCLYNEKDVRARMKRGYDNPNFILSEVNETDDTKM
KCC2 mod = KCC2 (human) Cl- transport modulation; KCC2 cells, thallium flux FluoZin-2 fluorescence; Q9H2X9; B-score of Tl+ flux slope (higher = more flux/activation; lower = inhibition) at 10 µM; 190,000 tested, 2.2% active;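 active = thallium flux slope and its plate-corrected score both differing from the plate sample mean at a set confidence after two filtering rounds, in either direction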;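 also: slope of fluorescence scaled to starting intensity during 10 to 20 s after thallium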
WT yeast gro inh = growth inhibition of WT yeast, mitochondrial fusion screen | AID 1362 | inhibition, % at 10 µM | mitochondrial fusion phenotypic screen, WT strain | 190,000 tested, 2.1% active; in the data active = inhibition above about 58%; tested in S. cerevisiae
Lmaj promast = inhibitors of Leishmania major promastigote growth. Leishmania major promastigotes, resazurin fluorescence viability. inhibition, % at 10 µM. 200,000 tested, 9% active. AID 1063; in the data active = inhibition above about 50%;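 also: promastigotes grown with compound for 44 hours at 28 °C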
Diaph inh CS = diaphorase inhibition or chemical oxidation counter-screen. inhibition, % at 20 µM. 190,000 tested, 0.69% active. AID 1217. diaphorase resazurin-to-resorufin fluorescence, NADH, 16 min; bacterial (C. kluyveri) enzyme, not human;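 active = primary screen inhibition at 20 µM above a set limit, cut at about 50% in these data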;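 also: plate controls were DMSO with full reaction for no effect and wells lacking NADH for full effect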
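Assay system: diaphorase enzyme from Clostridium kluyveri. Quantity: enzyme working solution with 0.14 U/mL diaphorase. Schedule: reaction incubation of 16 min at room temperature. Technique: resorufin fluorescence, excitation 544 nm, emission 590 nm. Controls: No-NADH positive control and DMSO neutral control.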
An asterisk follows results filed as active; . = no result given.

SMILES	Diaph act CS	ROMK primary	KCC2 mod	WT yeast gro inh	Lmaj promast	Diaph inh CS
CCN1CCN(c2c(Cl)cccc2NC(=O)c2ccc([N+](=O)[O-])cc2)CC1	1	0.22	-0.74	5	9	4
N/C(=N\OC(=O)c1cccc2ccccc12)c1ccc(Br)cc1	1	.	0	77*	1	4
COC(=O)c1cc2ccsc2n1CC(=O)N(C)C1CCCCC1	1	-0.37	-0.097	-12	1	0
Cc1ccc(SCC(=O)NC(=O)NCc2ccccc2)c(C)c1	0.8	0.4	.	-7	-6	18
COc1ccc(-c2cc(C(F)(F)F)nc(SCCC(=O)N3CCCC3)n2)cc1	0.7	.	.	-5	3	25
CCc1ccc(-c2csc(NC(=O)C3CC(=O)N(c4ccc5c(c4)OCCO5)C3)n2)cc1 (stereo not given)	0.7	.	-2.5	37	98*	33
Cc1cccc(-c2c3c(=O)n(C)c(=O)n(C)c3c3nnc4ccccc4n23)c1	.	.	.	.	1	.
Cc1ccc(C)c(NC(=O)c2ccccc2Sc2ccc([N+](=O)[O-])cc2Cl)c1	0.9	.	-0.31	57	96*	15
Cc1nc(-c2cccc(NC(=O)c3cccs3)c2)cs1	0.8	-0.89	-1.3	-9	5	18
COc1ccc(CNc2oc(Cc3cccc4ccccc34)nc2C#N)cc1	0.8	-0.22	-5.2*	-5	19	20
CCOc1ccccc1OCC(=O)Nc1ccc(S(=O)(=O)Nc2ncccn2)cc1	0.9	0.46	0.42	-3	-9	5
Cc1c(CCOC(=O)c2ccccc2)sc[n+]1Cc1ccccc1	0.9	-0.11	1.3	18	-3	9
COc1ccc(/C=C2/CCc3ccccc3C2=O)cc1OC	0.8	-0.11	-1.2	-8	52*	15
O=C(Nc1ccc(O)c(-c2nc3ccccc3s2)c1)c1cc(=O)c2ccccc2o1	1	7.3e-05	-0.78	-12	44	2
CCCCCC1CCC(c2n[nH]c(=S)n2C)CC1 (stereo not given)	1.1	-0.045	2.7	65*	10	-12
COc1ccc(C2NCCc3sccc32)cc1 (stereo not given)	1	-0.61	-0.71	13	0	2
O=c1oc2c(CN3CCCCCC3)c(O)ccc2cc1-c1nc2ccccc2[nH]1	0.7	.	.	.	.	28
CCOc1ccccc1N1CCN(S(=O)(=O)c2cccc3nsnc23)CC1	0.9	-1.5	-0.48	-4	4	12
CN1CCN(Cc2ccc(OCc3ccccc3)cc2)CC1	0.9	.	-1.9	10	95*	10
CCOc1cc(CNC2CCCC2)c(Cl)cc1OCC(=O)Nc1ccccc1	1.1	-0.43	-0.47	20	89*	-13
CCN(CC)S(=O)(=O)c1ccc(O)c(C(=O)OCC(=O)N2c3ccccc3CC2C)c1 (stereo not given)	.	.	-1.3	.	.	.
O=[N+]([O-])c1ccc(-n2nnnc2-c2ccccc2)c([N+](=O)[O-])c1	0.8	0.56	1.8	30	100*	24
CC1CCN(C(=O)c2ccc3c(c2NCCO)C(=O)c2ccccc2C3=O)CC1	0.7	-0.71	.	71*	37	25
N/C(Cc1ccc(Cl)cc1)=N\OC(=O)C1CCCCC1	1.1	-2.1	-0.24	-8	73*	-12
CCc1cc(-c2n[nH]c(=S)n2CC)cs1	0.9	-0.026	0.18	12	13	14
SMILES	Diaph act CS	ROMK primary	KCC2 mod	WT yeast gro inh	Lmaj promast	Diaph inh CS
Cc1cc(N2CCN(C)CC2)nc2ccc(NC(=S)N3CCN(c4ccc(Cl)cc4)CC3)cc12	1.3	0.26	-0.14	97*	100*	-30
COc1cccc(Nc2nnc(SCC(=O)N(CC(C)C)CC(C)C)s2)c1	0.7	.	-1.3	6	99*	27
N#C/C(=C/c1ccc(-c2ccccc2)o1)c1nc(-c2cccs2)cs1	1	-5.3*	-1	3	-7	1
COc1ccccc1-n1cnnc1SCC(=O)c1ccc[nH]1	0.8	.	.	11	-5	16
Cc1ccc(C)c(S(=O)(=O)Nc2ccc3sc(C)nc3c2)c1	0.9	-2.5	-0.61	23	95*	14
Cc1cccc2sc(NC(=O)c3cc(S(=O)(=O)N(C)C)ccc3N3CCCC3)nc12	0.9	-0.76	-1.2	5	52*	10
Cc1[nH]n(-c2ccccc2)c(=O)c1/C=N/c1ccccn1	0.9	.	18*	30	-6	11
CCN(C(=O)CSc1nnc(NC2CCCCC2)s1)C1CCS(=O)(=O)C1 (stereo not given)	0.9	0.52	0.2	15	-8	10
CCc1nnc(NC(=O)CSc2nnc(-c3ccccc3OC)n2-c2ccc(C)cc2)s1	0.9	0.42	-1.5	13	57*	10
COc1cc2c(cc1NS(=O)(=O)N1CCCC1)oc1ccccc12	0.8	.	0.27	17	100*	19
O=C(NCc1ccccc1Cl)c1ccccc1CCc1ccccc1	0.9	-0.035	-1.7	-10	54*	8
c1cnc2nc(-c3ccc4c(c3)OCO4)cn2c1	0.9	-0.085	0.65	24	-1	13
O=C(Nc1cccc(C(F)(F)F)c1)C1CCCO1 (stereo not given)	0.9	-0.044	0.076	-5	-7	13
Cc1ccc(NC(=O)CNc2ccccc2CN(C)C2CCCCC2)cc1	1.1	-0.23	0.14	7	60*	-9
O=C(CS(=O)(=O)Cc1ccccc1)Nc1ccc(S(=O)(=O)N2CCOCC2)cc1	0.9	.	-1	-3	-4	6
CCCC(C(=O)NC1CCCC1)N(C(=O)Cn1nnc(-c2ccc(C)o2)n1)c1ccccc1OC (stereo not given)	0.8	-0.6	0.41	-5	77*	19
CC(C)CNC(=O)COC(=O)c1n[nH]c2ccccc12	1	0.03	1.7	-11	-7	3
O=C(CN1C(=O)c2ccccc2C1=O)NNC1=NS(=O)(=O)c2ccccc21	0.8	-0.39	-0.78	-26	61*	18
CCCOC(=O)c1ccc(NC(=O)c2cc(Cl)ccc2OC)cc1	0.9	.	0.69	14	-8	6
COc1ccc(N2CCN(CCCNS(=O)(=O)c3ccc4c(c3)oc(=O)n4C)CC2)cc1	0.9	.	-0.0091	11	-8	8
Cc1cccc(N2CCN(C(=S)Nc3ccc4nc(N5CCN(C)CC5)cc(C)c4c3)CC2C)c1 (stereo not given)	1.1	-0.08	0.78	6	98*	-12
CC(=O)Nc1cccc(NC(=O)CS(=O)(=O)c2cn(CC(=O)N3CCOCC3)c3ccccc23)c1	0.9	-0.46	0.5	-13	-4	11
CN1CCN(c2nc(-c3ccccc3)ncc2S(=O)(=O)c2ccccc2)CC1	0.9	-0.31	0.35	-8	20	7
NC(=O)C1CCCN(S(=O)(=O)c2ccc(Br)cc2)C1 (stereo not given)	1	.	.	0	-6	-2
Oc1ccc(/C=N/Nc2nc(N3CCCC3)nc(N3CCCC3)n2)cc1O	0.3	0.14	-0.24	13	3	72*

Source: PubChem
